Laboratory results from ChEMBL document CHEMBL2311452 (J Med Chem, 2013).

Legend:
Neuraminidase [1] = target: T1, Neuraminidase (Influenza A virus, UniProt B4URF0); assay: Inhibition of Influenza A virus (A/Indonesia/5/2005(H5N1)) neuraminidase infected in chick embryo using MUNANA as substrate after 1 hr by spectrophotometric analysis
Neuraminidase [2] = target: T1, Neuraminidase; assay: Inhibition of Influenza A virus (A/Sydney/5/1997(H3N2)) neuraminidase infected in chick embryo using MUNANA as substrate after 1 hr by spectrophotometric analysis
Neuraminidase [3] = target: T1, Neuraminidase; assay: Inhibition of influenza A virus (A/Guangdong/376/2001(H1N1)) neuraminidase infected in chick embryo using MUNANA as substrate after 1 hr by spectrophotometric analysis
[4] = Terminal half life in Sprague-Dawley rat at 10 mg/kg, iv; type: ADME, organism-based; parameters: dose 10 mg/kg, route intravenous; settings: in vivo, read-out: beta t1/2 (converted)
[5] = Volume of distribution at steady state in Sprague-Dawley rat at 10 mg/kg, iv; type: ADME, organism-based; parameters: dose 10 mg/kg, route intravenous; settings: in vivo, read-out: Vdss
[6] = Terminal half life in Sprague-Dawley rat at 10 mg/kg, po; type: ADME, organism-based; parameters: dose 10 mg/kg, route oral; settings: in vivo, read-out: beta t1/2 (converted)
How it was run: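 Single 10 mg/kg oral dose given to male Sprague-Dawley rats (~250 g), three per group. Plasma concentrations were measured by LC/MS/MS, and parameters came from noncompartmental analysis of mean plasma concentrations.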

[7] = Cmax in Sprague-Dawley rat at 10 mg/kg, po; type: ADME, organism-based; parameters: dose 10 mg/kg, route oral; settings: in vivo
How it was run: (§1)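 Single 10 mg/kg oral dose given to male Sprague-Dawley rats (~250 g), three per group. Blood was sampled via the retrobulbar vein at 0, 5, 15 and 30 min and at 1, 2, 5, 8 and 24 h. Plasma concentrations were measured by LC/MS/MS, and parameters came from noncompartmental analysis of mean plasma concentrations.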

[8] = Oral bioavailability in Sprague-Dawley rat at 10 mg/kg; type: ADME, organism-based; settings: in vivo; how it was run: as §1
[9] = Tmax in Sprague-Dawley rat at 10 mg/kg, po; type: ADME, organism-based; parameters: dose 10 mg/kg, route oral; settings: in vivo; how it was run: as §1
[10] = Clearance in Sprague-Dawley rat at 10 mg/kg, iv; type: ADME, organism-based; parameters: dose 10 mg/kg, route intravenous; settings: in vivo
Neuraminidase [11] = target: T1, Neuraminidase; assay: Inhibition of Influenza A virus H5N1 neuraminidase
Neuraminidase [12] = target: T1, Neuraminidase; assay: Inhibition of Influenza A virus Mississippi/1/85(H3N2) neuraminidase
Neuraminidase [13] = target: T1, Neuraminidase; assay: Inhibition of Influenza A virus […]/78(H1N1) neuraminidase
[14] = target: Neuraminidase (Influenza A virus) (UniProt B4URF0); assay: Inhibition of influenza A virus (A/Guangdong/376/2001(H1N1)) neuraminidase infected in chick embryo using MUNANA as substrate at 1 uM after 1 hr by spectrophotometric analysis
[15] = AUC (0 to 8 hrs) in Sprague-Dawley rat at 2 mg/kg, iv; type: ADME, organism-based; parameters: time < 8 hr, dose 2 mg/kg, route intravenous; settings: plasma
How it was run: (§2)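 Male Sprague-Dawley rats (~250 g), three per group. One group received 10 mg/kg orally and the other 2 mg/kg intravenously. Blood was drawn from the retrobulbar vein at 0, 5, 15 and 30 min and at 1, 2, 5, 8 and 24 h. Plasma levels were measured by LC/MS/MS, and parameters were calculated by noncompartmental analysis of mean plasma concentrations.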

[16] = Terminal half life in Sprague-Dawley rat at 2 mg/kg, iv; type: ADME, organism-based; parameters: dose 2 mg/kg, route intravenous; settings: in vivo, read-out: beta t1/2 (converted)
How it was run: (§3)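 Male Sprague-Dawley rats (~250 g), three per group, given a single 2 mg/kg intravenous dose. Blood samples were drawn via the retrobulbar vein at 0, 5, 15 and 30 min and at 1, 2, 5, 8 and 24 h. Plasma levels were quantified by LC/MS/MS, and parameters were derived by noncompartmental analysis of mean plasma concentrations.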

[17] = Clearance in Sprague-Dawley rat at 2 mg/kg, iv; type: ADME, organism-based; parameters: dose 2 mg/kg, route intravenous; settings: in vivo; how it was run: as §3
[18] = Cmax in Sprague-Dawley rat at 2 mg/kg, iv; type: ADME, organism-based; parameters: dose 2 mg/kg, route intravenous; settings: in vivo; how it was run: as §3
[19] = Mean residence time in Sprague-Dawley rat at 10 mg/kg, po; type: ADME, organism-based; parameters: dose 10 mg/kg, route oral; settings: in vivo; how it was run: as §1
[20] = Mean residence time in Sprague-Dawley rat at 2 mg/kg, iv; type: ADME, organism-based; parameters: dose 2 mg/kg, route intravenous; settings: in vivo; how it was run: as §3
[21] = AUC (0 to 8 hrs) in Sprague-Dawley rat at 10 mg/kg, po; type: ADME, organism-based; parameters: time < 8 hr, dose 10 mg/kg, route oral; settings: plasma; how it was run: as §2
[22] = Volume of distribution at steady state in Sprague-Dawley rat at 2 mg/kg, iv; type: ADME, organism-based; parameters: dose 2 mg/kg, route intravenous; settings: in vivo, read-out: Vdss; how it was run: as §3

T1 sequence (B4URF0 whole entry): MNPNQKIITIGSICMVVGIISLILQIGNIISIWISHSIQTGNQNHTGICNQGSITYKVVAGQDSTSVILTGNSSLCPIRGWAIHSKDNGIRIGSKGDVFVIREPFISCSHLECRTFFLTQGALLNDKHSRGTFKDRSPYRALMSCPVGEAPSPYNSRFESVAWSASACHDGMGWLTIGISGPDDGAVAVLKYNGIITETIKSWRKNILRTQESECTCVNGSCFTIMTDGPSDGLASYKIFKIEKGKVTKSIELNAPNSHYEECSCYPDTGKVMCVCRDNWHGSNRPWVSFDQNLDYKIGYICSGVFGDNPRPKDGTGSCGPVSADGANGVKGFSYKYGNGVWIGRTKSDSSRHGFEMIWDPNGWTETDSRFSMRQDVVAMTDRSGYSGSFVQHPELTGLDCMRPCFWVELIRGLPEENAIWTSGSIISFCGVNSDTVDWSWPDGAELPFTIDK
Sequence of Neuraminidase (Influenza A virus) (B4URF0 as listed by the source): as the sequence (B4URF0 whole entry) above

| Compound | IC50 (Neuraminidase [1]) | IC50 (Neuraminidase [2]) | IC50 (Neuraminidase [3]) | also measured |
| --- | --- | --- | --- | --- |
| CC(=O)N[C@H]1[C@H]([C@H](O)[C@H](O)CO)OC(C(=O)N[C@H](C(=O)O)C(C)C)=C[C@@H]1NC(=N)N | 4.19 µM | 0.107 µM | 2.14 µM | – |
| CC(=O)N[C@H]1[C@H]([C@H](O)[C@H](O)CO)OC(C(=O)NCCC(=O)O)=C[C@@H]1NC(=N)N | 0.07 µM | 0.5 µM | 0.36 µM | – |
| CC(=O)N[C@H]1[C@H]([C@H](O)[C@H](O)CO)OC(C(=O)NCc2ccc(C)cc2)=C[C@@H]1NC(=N)N | 0.28 µM | 0.85 µM | 0.26 µM | – |
| CC(=O)N[C@H]1[C@H]([C@H](O)[C@H](O)CO)OC(C(=O)N2CCC(C(=O)O)CC2)=C[C@@H]1N | 5.76 µM | 5.86 µM | 6.33 µM | – |
| CC(=O)N[C@H]1[C@H]([C@H](O)[C@H](O)CO)OC(C(=O)N[C@@H](C)C(=O)O)=C[C@@H]1NC(=N)N | 0.063 µM | 0.41 µM | 0.1 µM | – |
| CC(=O)N[C@H]1[C@H]([C@H](O)[C@H](O)CO)OC(C(=O)N[C@@H](CC(C)C)C(=O)O)=C[C@@H]1NC(=N)N | 3.51 µM | 22.5 µM | 5.11 µM | – |
| COc1ccc(CNC(=O)C2=C[C@H](O)[C@@H](NC(C)=O)[C@H]([C@H](O)[C@H](O)CO)O2)cc1 | > 1000 µM | 858 µM | > 1000 µM | – |
| CC(=O)N[C@H]1[C@H]([C@H](O)[C@H](O)CO)OC(C(=O)N[C@@H](CC(C)C)C(=O)O)=C[C@@H]1N | 669 µM | 647 µM | 159 µM | – |
| CCOC(=O)C1=C[C@@H](OC(CC)CC)[C@H](NC(C)=O)[C@@H](N)C1.O=P(O)(O)O [OSELTAMIVIR PHOSPHATE] | – | – | – | half-life [4]: 1.6 h; Vd [5]: 1.3 L/kg; half-life [6]: 10.6 h; Cmax [7]: 30 ng/mL; bioavailability [8]: 4.3%; Tmax [9]: 4 h; clearance [10]: 25 mL/min/kg |
| CC(=O)N[C@H]1[C@H]([C@H](O)[C@H](O)CO)OC(C(=O)O)=C[C@@H]1O [NEU5AC2EN] | – | – | – | IC50 (Neuraminidase [11]): 0.012 µM; IC50 (Neuraminidase [12]): 52 µM; IC50 (Neuraminidase [13]): 240 µM |
| CC(=O)N[C@H]1[C@H]([C@H](O)[C@H](O)CO)OC(C(=O)N[C@H](C(=O)O)c2ccccc2)=C[C@@H]1O | 74.4 µM | 60 µM | 60.5 µM | – |
| CC(=O)N[C@H]1[C@H]([C@H](O)[C@H](O)CO)OC(C(=O)N2CCC[C@@H](C(=O)O)C2)=C[C@@H]1N | 162 µM | 146 µM | 103 µM | – |
| CC(=O)N[C@H]1[C@H]([C@H](O)[C@H](O)CO)OC(C(=O)N2CCOCC2)=C[C@@H]1O | 66.7 µM | 52.9 µM | 98.9 µM | – |
| CC(=O)N[C@H]1[C@H]([C@H](O)[C@H](O)CO)OC(C(=O)NCc2cccc(Cl)c2)=C[C@@H]1NC(=N)N | – | – | – | inhibition [14]: 51% |
| CC(=O)N[C@H]1[C@H]([C@H](O)[C@H](O)CO)OC(C(=O)N[C@H](C(=O)O)C(C)C)=C[C@@H]1O | 793 µM | 688 µM | > 1000 µM | – |
| CC(=O)N[C@H]1[C@H]([C@H](O)[C@H](O)CO)OC(C(=O)N[C@@H](CCC(=O)O)C(=O)O)=C[C@@H]1NC(=N)N | 0.16 µM | 0.81 µM | 0.45 µM | – |
| CC(=O)N[C@H]1[C@H]([C@H](O)[C@H](O)CO)OC(C(=O)NCc2ccccc2)=C[C@@H]1O | 822 µM | 707 µM | 143 µM | – |
| CC(=O)N[C@H]1[C@H]([C@H](O)[C@H](O)CO)OC(C(=O)N[C@H](C(=O)O)C(C)C)=C[C@@H]1N | 4.3 µM | 5.15 µM | 2.25 µM | – |
| CC(=O)N[C@H]1[C@H]([C@H](O)[C@H](O)CO)OC(C(=O)O)=C[C@@H]1N=C(N)N [ZANAMIVIR] | – | – | – | half-life [4]: 1.1 h; Vd [5]: 0.8 L/kg; Cmax [7]: 60 ng/mL; Tmax [9]: 1.2 h; clearance [10]: 31.7 mL/min/kg |
| CC(=O)N[C@H]1[C@H]([C@H](O)[C@H](O)CO)OC(C(=O)NCc2ccc(F)cc2)=C[C@@H]1NC(=N)N | – | – | – | inhibition [14]: 54.8% |
| CC[C@H](C)[C@H](NC(=O)C1=C[C@H](O)[C@@H](NC(C)=O)[C@H]([C@H](O)[C@H](O)CO)O1)C(=O)O | 939 µM | 790 µM | > 1000 µM | – |
| CC(=O)N[C@H]1[C@H]([C@H](O)[C@H](O)CO)OC(C(=O)NCC(=O)O)=C[C@@H]1N | 8.67 µM | 16.7 µM | 13.9 µM | – |
| CC(=O)N[C@H]1[C@H]([C@H](O)[C@H](O)CO)OC(C(=O)NCc2ccccc2F)=C[C@@H]1NC(=N)N | 0.26 µM | 0.89 µM | 0.24 µM | – |
| CC(=O)N[C@H]1[C@H]([C@H](O)[C@H](O)CO)OC(C(=O)NCc2cccc(F)c2)=C[C@@H]1NC(=N)N | 0.001 µM | 0.013 µM | 0.09 µM | AUC(0-t) at 8 h [15]: 5380 ng·h/mL; half-life [6]: 2.96 h; half-life [16]: 0.69 h; clearance [17]: 5.83 mL/min/kg; Cmax [7]: 260 nM; Cmax [18]: 8800 ng/mL; bioavailability [8]: 1.41%; Tmax [9]: 1 h; MRT [19]: 6.29 h; MRT [20]: 0.65 h; AUC(0-t) at 8 h [21]: 378 ng·h/mL; Vd [22]: 0.23 L/kg |
| CC(=O)N[C@H]1[C@H]([C@H](O)[C@H](O)CO)OC(C(=O)N[C@@H](CC(C)C)C(=O)O)=C[C@@H]1O | > 1000 µM | 918 µM | > 1000 µM | – |
